Several values for one entry are separate records, joined by “and”; a condition that tells them apart may be missing. Equal values may be shown once.
System: HEK-293T
Experiment: Multiplex assay against HEK293T
Assay type: toxicity, cell-based
Conditions: human
Method in brief: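 Hoechst33342, BioTracker Green Microtubule Cytoskeleton Dye, MitoTracker Red and Annexin V Alexa Fluor 680 were added to live cells at seeding, and imaging on a CQ1 microscope at 37°C and 5% CO2 followed compound addition. Gating by CellPathfinder machine learning separated cells into Hoechst high-intensity objects or normal cells, then normal cells into healthy, pyknosed or fragmented nuclei, then pyknosed cells into mitotic or apoptotic. Per cents of healthy-nucleus cells are reported for the tubulin, mitochondrial-mass and membrane-permeability phenotypes.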

[1] = 12 h, 1 µM, compound concentration 1 uM
[2] = 12 h, 10 µM, compound concentration 10 uM
[3] = 24 h, 1 µM, compound concentration 1 uM
[4] = 24 h, 10 µM, compound concentration 10 uM
[5] = 48 h, 1 µM, compound concentration 1 uM
[6] = 48 h, 10 µM, compound concentration 10 uM

CN1CCN(c2cc(-c3ccccc3)nc(N)n2)CC1
Population Apoptotic (%) [1]: 40% and 34%
Population Fragmented Nuclei (%) [1]: 8% and 5%
Population Healthy Nuclei (%) [1]: 79% and 84%
Population Hoechst High Intensity Objects (%) [1]: 6%
Population Membrane Permeable-Phenotype (%) [1]: 0%
Population Mitochondria Different-Phenotype (%) [1]: 35% and 48%
Population Mitotic Cells (%) [1]: 60% and 65%
Population Normal (%) [1]: 93%
Population Pyknosed Nuclei (%) [1]: 11% and 10%
Population Tubulin-Different-Phenotype (%) [1]: 21% and 16%
Total Cell Count [1]: 383 and 354
Population Apoptotic (%) [2]: 23% and 36%
Population Fragmented Nuclei (%) [2]: 7% and 6%
Population Healthy Nuclei (%) [2]: 82% and 81%
Population Hoechst High Intensity Objects (%) [2]: 7% and 10%
Population Membrane Permeable-Phenotype (%) [2]: 0%
Population Mitochondria Different-Phenotype (%) [2]: 46% and 63%
Population Mitotic Cells (%) [2]: 76% and 63%
Population Normal (%) [2]: 92% and 89%
Population Pyknosed Nuclei (%) [2]: 9% and 12%
Population Tubulin-Different-Phenotype (%) [2]: 30% and 20%
Total Cell Count [2]: 416 and 296
Population Apoptotic (%) [3]: 20% and 36%
Population Fragmented Nuclei (%) [3]: 9%
Population Healthy Nuclei (%) [3]: 79% and 82%
Population Hoechst High Intensity Objects (%) [3]: 4%
Population Membrane Permeable-Phenotype (%) [3]: 1%
Population Mitochondria Different-Phenotype (%) [3]: 16% and 24%
Population Mitotic Cells (%) [3]: 79% and 63%
Population Normal (%) [3]: 95%
Population Pyknosed Nuclei (%) [3]: 11% and 8%
Population Tubulin-Different-Phenotype (%) [3]: 12% and 8%
Total Cell Count [3]: 488 and 480
Population Apoptotic (%) [4]: 44% and 34%
Population Fragmented Nuclei (%) [4]: 13% and 9%
Population Healthy Nuclei (%) [4]: 75% and 79%
Population Hoechst High Intensity Objects (%) [4]: 6% and 9%
Population Membrane Permeable-Phenotype (%) [4]: 0%
Population Mitochondria Different-Phenotype (%) [4]: 32% and 50%
Population Mitotic Cells (%) [4]: 55% and 65%
Population Normal (%) [4]: 93% and 90%
Population Pyknosed Nuclei (%) [4]: 11%
Population Tubulin-Different-Phenotype (%) [4]: 19% and 17%
Total Cell Count [4]: 577 and 378
Population Apoptotic (%) [5]: 23% and 14%
Population Fragmented Nuclei (%) [5]: 13%
Population Healthy Nuclei (%) [5]: 78% and 80%
Population Hoechst High Intensity Objects (%) [5]: 1% and 2%
Population Membrane Permeable-Phenotype (%) [5]: 1% and 0%
Population Mitochondria Different-Phenotype (%) [5]: 12% and 14%
Population Mitotic Cells (%) [5]: 76% and 85%
Population Normal (%) [5]: 98% and 97%
Population Pyknosed Nuclei (%) [5]: 7% and 6%
Population Tubulin-Different-Phenotype (%) [5]: 12% and 9%
Total Cell Count [5]: 745 and 804
Population Apoptotic (%) [6]: 16% and 27%
Population Fragmented Nuclei (%) [6]: 17% and 13%
Population Healthy Nuclei (%) [6]: 75% and 81%
Population Hoechst High Intensity Objects (%) [6]: 3%
Population Membrane Permeable-Phenotype (%) [6]: 0% and 1%
Population Mitochondria Different-Phenotype (%) [6]: 25% and 24%
Population Mitotic Cells (%) [6]: 83% and 72%
Population Normal (%) [6]: 96%
Population Pyknosed Nuclei (%) [6]: 6% and 4%
Population Tubulin-Different-Phenotype (%) [6]: 14% and 11%
Total Cell Count [6]: 861 and 645

CC(=O)O[C@H]1C(=O)[C@@]2(C)[C@H]([C@H](OC(=O)c3ccccc3)[C@]3(O)C[C@H](OC(=O)[C@H](O)[C@@H](NC(=O)c4ccccc4)c4ccccc4)C(C)=C1C3(C)C)[C@]1(OC(C)=O)CO[C@@H]1C[C@@H]2O [PACLITAXEL]
Population Apoptotic (%) [2]: 41% and 56%
Population Fragmented Nuclei (%) [2]: 7% and 5%
Population Healthy Nuclei (%) [2]: 74% and 64%
Population Hoechst High Intensity Objects (%) [2]: 16% and 14%
Population Membrane Permeable-Phenotype (%) [2]: 0%
Population Mitochondria Different-Phenotype (%) [2]: 79% and 84%
Population Mitotic Cells (%) [2]: 58% and 43%
Population Normal (%) [2]: 83% and 85%
Population Pyknosed Nuclei (%) [2]: 17% and 29%
Population Tubulin-Different-Phenotype (%) [2]: 11% and 16%
Population Apoptotic (%) [4]: 35% and 47%
Population Fragmented Nuclei (%) [4]: 10% and 8%
Population Healthy Nuclei (%) [4]: 70% and 73%
Population Hoechst High Intensity Objects (%) [4]: 16% and 15%
Population Membrane Permeable-Phenotype (%) [4]: 0%
Population Mitochondria Different-Phenotype (%) [4]: 72% and 82%
Population Mitotic Cells (%) [4]: 64% and 52%
Population Normal (%) [4]: 83% and 84%
Population Pyknosed Nuclei (%) [4]: 18% and 17%
Population Tubulin-Different-Phenotype (%) [4]: 8% and 16%
Population Apoptotic (%) [6]: 29% and 69%
Population Fragmented Nuclei (%) [6]: 15% and 10%
Population Healthy Nuclei (%) [6]: 68% and 70%
Population Hoechst High Intensity Objects (%) [6]: 11%
Population Membrane Permeable-Phenotype (%) [6]: 0%
Population Mitochondria Different-Phenotype (%) [6]: 64% and 70%
Population Mitotic Cells (%) [6]: 70% and 30%
Population Normal (%) [6]: 88%
Population Pyknosed Nuclei (%) [6]: 15% and 19%
Population Tubulin-Different-Phenotype (%) [6]: 2% and 11%

Cc1[nH]nc2ccc(-c3cncc(OCC(N)Cc4c[nH]c5ccccc45)c3)cc12 (centres undefined)
Population Apoptotic (%) [1]: 14.46% and 12.06%
Population Fragmented Nuclei (%) [1]: 1.15% and 2.53%
Population Hoechst High Intensity Objects (%) [1]: 0.86% and 0%
Population Membrane Permeable-Phenotype (%) [1]: 1.98% and 0%
Population Mitotic Cells (%) [1]: 85.54% and 87.94%
Population Normal (%) [1]: 99.14% and 100%
Population Pyknosed Nuclei (%) [1]: 69.74% and 89.24%
Total Cell Count [1]: 350 and 158
Population Apoptotic (%) [2]: 26.81% and 37.12%
Population Fragmented Nuclei (%) [2]: 0.85% and 0%
Population Healthy Nuclei (%) [2]: 5.1% and 3.65%
Population Hoechst High Intensity Objects (%) [2]: 0.28% and 0%
Population Membrane Permeable-Phenotype (%) [2]: 0%
Population Mitochondria Different-Phenotype (%) [2]: 16.67% and 0%
Population Mitotic Cells (%) [2]: 73.19% and 62.88%
Population Normal (%) [2]: 99.72% and 100%
Population Pyknosed Nuclei (%) [2]: 94.05% and 96.35%
Total Cell Count [2]: 354 and 137
Population Apoptotic (%) [3]: 39.92% and 29.58%
Population Fragmented Nuclei (%) [3]: 0.63% and 1.97%
Population Hoechst High Intensity Objects (%) [3]: 0.62% and 0%
Population Membrane Permeable-Phenotype (%) [3]: 1.59% and 0%
Population Mitochondria Different-Phenotype (%) [3]: 34.92% and 28.57%
Population Mitotic Cells (%) [3]: 60.08% and 70.42%
Population Normal (%) [3]: 99.38% and 100%
Population Pyknosed Nuclei (%) [3]: 79.56% and 93.42%
Total Cell Count [3]: 320 and 152
Population Apoptotic (%) [4]: 80.3% and 96.64%
Population Fragmented Nuclei (%) [4]: 0.86% and 2.34%
Population Healthy Nuclei (%) [4]: 3.15% and 4.69%
Population Hoechst High Intensity Objects (%) [4]: 0.85% and 0%
Population Membrane Permeable-Phenotype (%) [4]: 0% and 16.67%
Population Mitochondria Different-Phenotype (%) [4]: 72.73% and 33.33%
Population Normal (%) [4]: 99.15% and 100%
Population Pyknosed Nuclei (%) [4]: 95.99% and 92.97%
Population Tubulin-Different-Phenotype (%) [4]: 72.73% and 33.33%
Total Cell Count [4]: 352 and 128
Population Apoptotic (%) [5]: 57.46% and 49.23%
Population Fragmented Nuclei (%) [5]: 2.33% and 1.39%
Population Healthy Nuclei (%) [5]: 21.93% and 8.33%
Population Hoechst High Intensity Objects (%) [5]: 0.33% and 0.69%
Population Membrane Permeable-Phenotype (%) [5]: 0%
Population Mitochondria Different-Phenotype (%) [5]: 86.36% and 58.33%
Population Mitotic Cells (%) [5]: 42.54% and 50.77%
Population Normal (%) [5]: 99.67% and 99.31%
Population Pyknosed Nuclei (%) [5]: 75.75% and 90.28%
Total Cell Count [5]: 302 and 145
Population Apoptotic (%) [6]: 80.14% and 100%
Population Fragmented Nuclei (%) [6]: 0.68% and 1.68%
Population Healthy Nuclei (%) [6]: 3.73% and 4.2%
Population Hoechst High Intensity Objects (%) [6]: 3.91% and 0%
Population Membrane Permeable-Phenotype (%) [6]: 9.09% and 0%
Population Mitochondria Different-Phenotype (%) [6]: 54.55% and 40%
Population Mitotic Cells (%) [6]: 19.86% and 0%
Population Normal (%) [6]: 96.09% and 100%
Population Pyknosed Nuclei (%) [6]: 95.59% and 94.12%
Population Tubulin-Different-Phenotype (%) [6]: 45.45% and 40%
Total Cell Count [6]: 307 and 119

From ChEMBL document CHEMBL5724801, “EUbOPEN Chemogenomics Library - Multiplex” (2024)
